Experimental data gathered from unrelated publications.
Lines come from different studies, so protocols differ. Converted amounts (≈) assume the structure as drawn.

Cc1cnc(NC(=O)/C=C/c2cccs2)nc1 gave an MIC80 of 25 µM (≈ 6.13 µg/mL) (Candida albicans; microbial growth; 48 h).
O=c1ccc2nc3ccc(O)cc3oc-2c1 gave an MIC of greater than 32 µg/mL (Enterococcus faecium; microbial growth; 24 h).
For O=C(CCc1ccccc1)Nc1ncccn1, the MIC80 was greater than 100 µM (Candida albicans; microbial growth; 48 h).
O=c1ccc2nc3ccc(OCc4ccc([N+](=O)[O-])o4)cc3oc-2c1 has an MIC of greater than 32 µg/mL (Enterococcus faecium; microbial growth; 24 h).
CC(=O)N1CCN(c2ccc(OCC3COC(Cn4ccnc4)(c4ccc(Cl)cc4Cl)O3)cc2)CC1 (centres unmarked) gave an MFC of greater than 64 µM (Candida albicans; microbial killing; broth dilution; 58288; 48 h).
With OC(Cn1cncn1)(Cn1cncn1)c1ccc(F)cc1F the MIC was 2 µg/mL (≈ 6.53 µM) (Candida albicans; microbial growth; broth dilution; ATCC60193).
The MFC of OC(Cn1cncn1)(Cn1cncn1)c1ccc(F)cc1F is reported as greater than 64 µM (Candida albicans; microbial killing; broth dilution; SP3903; 48 h).
With N.N.[Cl][Pt][Cl] the IC50 was 56.1 µM (CCD 19Lu; cell growth or viability; MTT; 72 h).
